From PubChem BioAssay
In the library only some 3.1% were active in any assay of this set; here they are far more common.
KCNK9 inh – inhibitors of human KCNK9 two-pore domain potassium channel; Q9NPC2; HEK293 KCNK9, FluxOR thallium flux fluorescence; active compounds read low; B-score at 10 µM; 1.2% of 310,000 active; AID 488922;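 active means ratio B-score over 3 SD below the library mean, with starting fluorescence within 5 SD of its mean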;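 further: negative B-score means less thallium flux so channel inhibition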
hERG protect – hERG (human) protection from proarrhythmic block | Q12809 | CHO-hERG, FluxOR thallium flux, dofetilide IC70 present | activation (rescue from dofetilide block), less the hit threshold, % at 10 µM | 0.51% of 310,000 active;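 active means activation above the mean of controls blocked by dofetilide plus 5 SD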;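 further: thallium influx through hERG after potassium depolarization seen as dye fluorescence rise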
KCNK3 inh – human KCNK3 channel inhibition, primary screen | CHO-KCNK3 thallium flux, FluxOR fluorescence; active compounds read low | B-score at 10 µM | 0.84% of 340,000 active;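 active means B-score under library mean minus 4 SD, starting fluorescence ratio at most library mean plus 5 SD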;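 further: more negative B-score means stronger inhibition of thallium flux through KCNK3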
Target sequence (O14649 whole entry, looked up): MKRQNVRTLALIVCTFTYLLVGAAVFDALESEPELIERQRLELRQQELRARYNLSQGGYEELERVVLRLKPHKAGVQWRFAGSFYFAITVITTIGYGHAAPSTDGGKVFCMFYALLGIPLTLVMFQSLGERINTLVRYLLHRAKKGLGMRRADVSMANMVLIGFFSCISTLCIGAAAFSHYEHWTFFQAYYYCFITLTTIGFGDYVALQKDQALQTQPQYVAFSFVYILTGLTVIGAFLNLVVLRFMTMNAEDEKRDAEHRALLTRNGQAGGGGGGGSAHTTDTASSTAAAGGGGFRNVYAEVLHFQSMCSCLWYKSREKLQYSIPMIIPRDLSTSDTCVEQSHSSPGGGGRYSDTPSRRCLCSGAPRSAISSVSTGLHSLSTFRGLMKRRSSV
KCNQ1 block – blocks the human KCNQ1 potassium channel | CHO-K1 KCNQ1, FluxOR thallium flux fluorescence; active compounds read high | B-score at 10 µM | 1.3% of 310,000 active;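 active means compounds whose thallium flux B-score, printed positive for inhibition, exceeds three library SD while starting fluorescence stays within three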;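 further: channel opened by potassium depolarization with thallium stimulus after 20 min compound exposure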
KCNQ1 pot – human KCNQ1 channel potentiation or activation | CHO-K1 KCNQ1, thallium flux FluxOR fluorescence; active compounds read high | B-score at 10 µM | 0.35% of 310,000 active | AID 2648 | P51787;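 active means fluorescence ratio B-score, a plate-corrected score, at least three library SD, with initial intensity B-score within 5 SD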
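Schedule – 37 °C overnight plating, 90-min dark dye load, 20-min compound pretreatment · System – stable KCNQ1 CHO-K1 line · Probe or stimulus – thallium- and potassium-containing depolarizing buffer · Measured by – kinetic FluxOR fluorescence, 10 s baseline plus 110 s post-stimulus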
Each line names hits and unclear results; the compound was inactive in the other large screens.

CC(C)(C)CCN1CCC(CN2CCNC(=O)C2=O)CC1	none (no result: KCNK9 inh, hERG protect, KCNQ1 block, KCNQ1 pot)
Nc1c(Cl)cc(-c2csc(N3CCCC3c3nc4cc(Cl)c(N5CCCCC5)cc4n3CCOCCO)n2)cc1Cl (stereo unspecified)	none
Cc1cc(C)n(C(=O)CNC(=O)c2cccc(F)c2)n1	none
CC(NC(=O)NC1CCCCC1)c1ccccc1 (stereo unspecified)	hERG protect 7.3
N#CC1=C(N)NC(SCC(=O)c2ccc(Br)cc2)=C(C#N)C12CCCCC2	KCNQ1 block 12
O=[N+]([O-])c1ccc2nnn(O)c2c1	none
CS(=O)(=O)C1=NSC2=NC(=O)/C(=C\c3cccn3-c3ccc(Cl)cc3)C(=N)N21	KCNQ1 block 7
Cn1c(=O)c(NCCO)c2c3c(cccc31)C(=O)c1ccccc1-2	KCNQ1 block 25
O=C(Nc1cc(C(F)(F)F)ccc1Cl)C(Sc1ccccn1)c1ccccc1 (stereo unspecified)	KCNK9 inh -8.1
O=C(NCC1CC1(Cl)Cl)Nc1ccc(Cl)c(Cl)c1 (stereo unspecified)	KCNK9 inh -8.4
O=C(Cc1nc2ccccc2[nH]1)c1cccc([N+](=O)[O-])c1	KCNQ1 block 8
CCOc1ccc2[nH]c(C(=O)N/N=C/c3ccccc3OC)cc2c1	KCNK9 inh -7.92
CN(C)S(=O)(=O)c1cccc(NC(=O)Cc2ccc(Cl)cc2)c1	none
CC(=O)c1ccc(NC(=O)C(C)N(C)CC(=O)Nc2ccc(N3CCOCC3)cc2)cc1 (stereo unspecified)	hERG protect 4.6
Cc1ccc(S(=O)(=O)c2c(C)cc(C)nc2Cl)cc1	none
Cc1ccc(/C=C2/SC(=S)N(CCCC(=O)Nc3cc([N+](=O)[O-])ccc3O)C2=O)cc1	KCNQ1 block 7
O=C(CCC(=O)N(CC(=O)NC1CCCC1)Cc1ccc(F)cc1)Nc1nccs1	none
O=C(NC(=S)N(CCO)Cc1ccccc1)c1cc(Br)ccc1Cl	hERG protect 19.0
FC(F)(F)c1cccc(NC(=S)NC2CCCC2)c1	none
Cc1nc2cc(-c3ccccc3)nn2c(N)c1-c1ccccc1	none (no result: KCNK9 inh, hERG protect, KCNQ1 block, KCNQ1 pot)
C=CCN(CC=C)c1ncnc2[nH]ncc12	none (no result: KCNK9 inh, hERG protect, KCNQ1 block, KCNQ1 pot)
Cc1cc(S(=O)(=O)NCCc2ccccc2)c(C)s1	none
O=C(COC(=O)c1cccc(F)c1)NC(=O)NCc1ccccc1	none (no result: KCNK9 inh, hERG protect, KCNQ1 block, KCNQ1 pot)
CC(C)N(C)Cc1cn(C)nc1-c1ccc(Oc2ccccc2)cc1	none
CCOC(=O)CN1C=C(c2ccc3ccccc3n2)C(C[N+](=O)[O-])c2ccccc21 (stereo unspecified)	KCNQ1 block 11
CCN(CC(=O)Nc1ccc2c(c1)OCCO2)S(=O)(=O)c1ccccc1	none
O=[N+]([O-])c1ccc(CN2CCC(Cc3ccccc3)CC2)cc1	none
Cc1cccc(N2CCN(S(=O)(=O)c3ccc4c(c3)CC(C)N4C(=O)C3CC3)CC2)c1C (stereo unspecified)	KCNQ1 block 6
CCOc1ccccc1C=C1SC(=S)N(CC)C1=O	KCNK3 inh -9.7 (no result: KCNK9 inh, hERG protect, KCNQ1 block, KCNQ1 pot)
CCOCCCNC(=O)c1cc(Sc2ccc(F)cc2)nc2ccccc12	none
Cc1ccc(NC(=O)CN2C(=O)N/C(=C/c3cc(C)n(-c4ccc(C(=O)O)cc4)c3C)C2=O)cc1	none (no result: KCNK9 inh, hERG protect, KCNQ1 block, KCNQ1 pot)
O=C(CNC(c1ccccc1)c1ccccc1)Nc1ccccc1F	none
NS(=O)(=O)c1ccc(Sc2ccc3c(c2)CCC3)nc1	KCNQ1 pot 8
N#Cc1ccc(CN2CCN(C(=O)CNC(=O)Cc3ccccc3)CC2)cc1	none (no result: KCNK9 inh, hERG protect, KCNQ1 block, KCNQ1 pot)
C=CCn1c(O)c(N=NC(=S)Nc2ccccc2F)c2ccccc21	hERG protect 102, KCNQ1 pot 48
CC1CCCN(C(=O)CN2C(=O)NC(C)(c3ccc4ccccc4c3)C2=O)C1 (stereo unspecified)	none (no result: KCNK9 inh, hERG protect, KCNQ1 block, KCNQ1 pot)
COc1ccc(OC)c(NC(=S)N2CCC(C(O)(c3ccccc3)c3ccccc3)CC2)c1	KCNQ1 pot 44
O=C(CO/N=C/c1ccccc1OC(F)F)N1CCc2ccccc21	none
COc1ccc(CCC(=O)NCCOc2ccc(C)cc2)cc1	KCNQ1 pot 11
CCN(Cc1ccccc1)C(=S)NC(=O)c1ccccc1Br	hERG protect 21.7, KCNQ1 pot 43
Cn1nc(C(F)(F)F)cc1-c1ccc(/C=C(\C#N)C(=O)c2ccccc2)s1	KCNQ1 block 8
Cc1ccc(CNC(=O)c2cn(C3CCCC3)c(=O)c3c2c2ccccc2n3C)o1	KCNK9 inh -6.71 (no result: KCNK3 inh)
COC(=O)c1ccccc1NC(=O)c1cn(-c2ccc(C)c(C)c2)c(=O)c2ccccc12	KCNQ1 block 8
S=c1[nH]nc(Cc2ccc(Br)cc2)n1/N=C/c1ccc(Cl)cc1	hERG protect 16.1
C/C(=N\NC(=O)c1ccccc1OCCOc1ccccc1)c1ccccc1F	KCNK3 inh -10.5 (no result: KCNK9 inh, hERG protect, KCNQ1 block, KCNQ1 pot)
CCN1C(=O)c2cccc3c(NC(=O)c4ccc5c(c4)OCCO5)ccc1c23	KCNK3 inh -10.3
CCc1ccc(-c2cc(C)no2)cc1S(=O)(=O)N1CCN(c2ccccc2)CC1	KCNQ1 block 6
O=C(COC(=O)COc1ccccc1Cl)Nc1ccccc1OC(F)F	hERG protect 4.9
CC(C)(C)C(=O)NCCCc1nc2ccccc2n1CCCOc1ccc(Cl)cc1	KCNK9 inh -7.3
O=C(NC1CCN(Cc2ccccc2)CC1)C1CCN(S(=O)(=O)c2cccc3nsnc23)CC1	none
COc1ccc2c(c1)O[C@H](c1ccc3c(c1)OCO3)[C@@H](OC(=O)N[C@H](C)C1CCCCC1)C2=O	none (no result: KCNK3 inh)
COc1cccc(N=Nc2ccc3cccnc3c2O)c1	KCNQ1 pot 9
O=C(Cn1cnc2c(oc3ccccc32)c1=O)N1CCN(c2ccccc2)CC1	hERG protect 9.4
CCOc1ccc(NC(=O)CS(=O)CC(=O)N(CC(=O)NC(C)(C)C)C2CCCC2)cc1 (stereo unspecified)	none
CC(C)C(C)NC(=O)CSc1nc2scc(-c3ccco3)c2c(=O)n1-c1ccccc1 (stereo unspecified)	KCNK9 inh -6.8
CC(=O)c1ccc(S(=O)(=O)NCCC(=O)OCC(=O)NCCc2ccccc2)cc1	none
Cn1ncc(N=Cc2c(O)ccc3ccccc23)c1C(=O)Nc1cccc(Cl)c1	KCNK9 inh -7.4
CC1=NN(/C(=N\c2nnc(C)s2)Nc2ccc(C(C)(C)C)cc2)[C@H](c2ccc(C)cc2)S1	KCNQ1 block 8
S=c1[nH]c(-c2ccccc2)cs1	hERG protect 60.6, KCNQ1 pot 44
Cc1ccc(Cl)cc1N1CCN(S(=O)(=O)c2c(C)noc2C)CC1	KCNQ1 block 6
CCCCN(C(=O)C1=NN(c2ccccc2)C(=O)CC1)c1c(N)n(CCC)c(=O)[nH]c1=O	none (no result: KCNK9 inh, hERG protect, KCNQ1 block, KCNQ1 pot)
CC(=O)Nc1ccc(NC(=O)C(C)n2nc(C)c([N+](=O)[O-])c2C)cc1 (stereo unspecified)	none
